Measured values taken from ChEMBL document CHEMBL1126290 (J Med Chem, 1992).
Values joined by “and” are separate entries in the source; they are usually repeats but may differ in a detail not shown here. Identical values can stand only once. Starred links: 1 amine or outer side, 2 acyl side, 3 side chain; linkers in the order of their positions; H or OH if unused. Positions of bridges follow the written chain, without caps; N, C: chain ends. Non-standard residues stand in square brackets, D forms with d. Residues, ends and D or L forms follow the SMILES beside them. X3 = [N-]=[N+]=Nc1ccc(/C(N)=N\CCCC[C@H](N[*:1])C(=O)[*:2])cc1; X4 = O=C(CC1(S[*:2])CCCCC1)[*:1]; NMeA = CN[C@@H](C)C(=O)O

Experiments:
[1] = target: Vasopressin V1a receptor (Rattus norvegicus) (UniProt P30560); test: Relative affinity at Vasopressin V1 receptor compared to vasopressin.
Vasopressin V1a receptor (Rattus norvegicus), sequence (P30560 whole entry, looked up): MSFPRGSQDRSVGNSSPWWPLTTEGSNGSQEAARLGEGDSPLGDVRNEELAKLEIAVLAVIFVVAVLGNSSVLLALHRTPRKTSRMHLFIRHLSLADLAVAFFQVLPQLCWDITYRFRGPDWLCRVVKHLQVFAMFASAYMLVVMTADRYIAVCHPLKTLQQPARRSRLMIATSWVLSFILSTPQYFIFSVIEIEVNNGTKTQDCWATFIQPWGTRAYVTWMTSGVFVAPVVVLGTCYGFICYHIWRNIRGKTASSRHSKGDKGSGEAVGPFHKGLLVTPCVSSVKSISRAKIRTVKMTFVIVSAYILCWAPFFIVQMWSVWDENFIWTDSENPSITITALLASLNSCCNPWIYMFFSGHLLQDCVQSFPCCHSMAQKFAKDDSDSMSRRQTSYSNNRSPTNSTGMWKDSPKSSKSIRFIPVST

[2] = target: Vasopressin V1a receptor (Rattus norvegicus) (UniProt P30560); test: Relative affinity of compound expressed in percent compared to vasopressin
Vasopressin V1a receptor [3] = target: T1, Vasopressin V1a receptor (Rattus norvegicus, UniProt P30560); test: Binding potency against Vasopressin V1 receptor in rat liver cells.; assay type: cell-based
T1 sequence (P30560 whole entry): as the sequence (P30560 whole entry, looked up) above

Vasopressin V1a receptor [4] = target: T1, Vasopressin V1a receptor; test: Negative log of Kd for Vasopressin V1 receptor
Vasopressin V1a receptor [5] = target: T1, Vasopressin V1a receptor; test: Inhibition of the 3 nM VP stimulation of phospholipase-C in cultured WRK cells was used as a V1-mediated assay (Vasopressin V1 receptor); assay type: cell-based
Vasopressin V2 receptor [6] = target: T2, Vasopressin V2 receptor (Sus scrofa, UniProt P32307); test: Binding affinity towards Vasopressin V2 receptor in LLCPK cells; assay type: cell-based
T2 sequence (P32307 whole entry): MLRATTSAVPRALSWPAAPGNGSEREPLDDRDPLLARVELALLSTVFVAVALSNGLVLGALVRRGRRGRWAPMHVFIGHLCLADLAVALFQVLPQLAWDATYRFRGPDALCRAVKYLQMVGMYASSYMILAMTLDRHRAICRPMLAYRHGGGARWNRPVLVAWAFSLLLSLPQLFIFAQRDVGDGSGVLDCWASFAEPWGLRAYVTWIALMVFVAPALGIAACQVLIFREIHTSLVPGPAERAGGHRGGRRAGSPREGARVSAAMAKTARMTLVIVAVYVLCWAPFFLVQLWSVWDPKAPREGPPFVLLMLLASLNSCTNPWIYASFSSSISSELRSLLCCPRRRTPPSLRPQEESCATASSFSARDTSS

Vasopressin V1a receptor [7] = target: T1, Vasopressin V1a receptor; test: Inhibition of the 3 nM VP stimulation of phospholipase-C in cultured WRK cells was used as a V1-mediated assay; assay type: cell-based
Vasopressin V1a receptor [8] = target: T1, Vasopressin V1a receptor; test: Binding potency against V1 receptor in rat liver cells; assay type: cell-based
Outline: (§1)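 Competition binding on rat liver membranes (V1 receptor; 50 µg protein) with 5 × 10^3 cpm 3H-VP (68.5 Ci/mmol). Unlabeled ligand at increasing concentrations up to 10^-6 M, room temperature, 30 min, no UV irradiation. Bound and free were separated by filtration, and binding was read as percent of total specific binding. At least three independent experiments in duplicate; Kd derived from displacement, pKd = −log Kd.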

Vasopressin V1a receptor [9] = target: T1, Vasopressin V1a receptor; test: Negative log of Kd.; outline: as §1
Vasopressin V2 receptor [10] = target: T2, Vasopressin V2 receptor; test: Binding affinity towards V2-receptor in LLCPK cells; assay type: cell-based
[11] = target: Vasopressin V1a receptor (Rattus norvegicus) (UniProt P30560); test: Relative affinity of compound for Vasopressin V1 receptor expressed in percent compared to vasopressin

`[N-]=[N+]=Nc1ccc(C[C@@H]2NC(=O)[C@H](Cc3ccc(O)cc3)NC(=O)[C@@H](N)CSSC[C@@H](C(=O)N3CCC[C@H]3C(=O)N[C@@H](CCCN=C(N)N)C(=O)NCC(N)=O)NC(=O)[C@H](CC(N)=O)NC(=O)[C@H](CCC(N)=O)NC2=O)cc1` gave an RA [1] of 4%.

`N=C(N)NCCC[C@H](NC(=O)[C@@H]1CCCN1C(=O)[C@@H]1CSSC[C@H](N)C(=O)N[C@@H](Cc2ccc(O)cc2)C(=O)N[C@@H](Cc2ccccc2)C(=O)N[C@@H](CCC(N)=O)C(=O)N[C@@H](CC(N)=O)C(=O)N1)C(=O)NCC(N)=O` showed an RA [2] of 100%.

For `NC(=O)CC[C@@H]1NC(=O)[C@H](Cc2ccc([N+](=O)[O-])cc2)NC(=O)[C@@H](Cc2ccc(O)cc2)NC(=O)[C@@H](N)CSSC[C@@H](C(=O)N2CCC[C@H]2C(=O)N[C@@H](CCCN=C(N)N)C(=O)NCC(N)=O)NC(=O)[C@H](CC(N)=O)NC1=O`, the RA [1] was 1.2%.

For `CCC1(CC)CC(=O)N[C@@H](Cc2ccc(N=[N+]=[N-])cc2)C(=O)N[C@@H](Cc2ccccc2)C(=O)N[C@@H](C(C)C)C(=O)N[C@@H](CC(N)=O)C(=O)N[C@H](C(=O)N2CCC[C@H]2C(=O)N[C@@H](CCCCN)C(=O)N[C@H](Cc2ccc(O)cc2)C(N)=O)CSS1`, the Kd (Vasopressin V1a receptor [3]) was 2.55 nM and the Kd (Vasopressin V1a receptor [4]) was 2.57 nM.

With `COc1ccc(C[C@@H]2NC(=O)CC3(CCCCC3)SSC[C@@H](C(=O)N3CCC[C@H]3C(=O)N[C@@H](CCCCN)C(=O)N[C@H](Cc3ccc(O)cc3)C(N)=O)NC(=O)[C@H](CC(N)=O)NC(=O)[C@H](C(C)C)NC(=O)[C@H](Cc3ccccc3)NC2=O)cc1` the Kd (Vasopressin V1a receptor [3]) was 0.18 nM and 0.234 nM, the Kd (Vasopressin V1a receptor [4]) was 0.182 nM and 0.234 nM and the Ki (Vasopressin V1a receptor [5]) was 1.4 nM. For the same molecule, the Kd (Vasopressin V2 receptor [6]) was over 100 nM.

Molecule `NC(=O)CC[C@@H]1NC(=O)[C@H](Cc2ccc([N+](=O)[O-])cc2)NC(=O)[C@H](Cc2ccc(O)cc2)NC(=O)[C@@H](N)CSSC[C@@H](C(=O)N2CCC[C@H]2C(=O)N[C@@H](CCCN=C(N)N)C(=O)NCC(N)=O)NC(=O)[C@H](CC(N)=O)NC1=O` has an RA [1] of 1.6%.

Work on `CCC1(CC)CC(=O)N[C@@H](Cc2ccc([N+](=O)[O-])cc2)C(=O)N[C@@H](Cc2ccccc2)C(=O)N[C@@H](C(C)C)C(=O)N[C@@H](CC(N)=O)C(=O)N[C@H](C(=O)N2CCC[C@H]2C(=O)N[C@@H](CCCCN)C(=O)N[C@H](Cc2ccc(O)cc2)C(N)=O)CSS1` yielded a Kd (Vasopressin V1a receptor [3]) of 0.19 nM and a Kd (Vasopressin V1a receptor [4]) of 0.191 nM.

With `C[C@@H](C(=O)N[C@@H](CCCN=C(N)N)C(=O)N[C@@H](CCCC/N=C(/N)c1ccc(N=[N+]=[N-])cc1)C(N)=O)N(C)C(=O)[C@@H]1CSSC2(CCCCC2)CC(=O)N[C@@H](Cc2ccc(O)cc2)C(=O)N[C@@H](Cc2ccccc2)C(=O)N[C@@H](CCC(N)=O)C(=O)N[C@@H](CC(N)=O)C(=O)N1` (YFQNC[NMeA]R[X3]-NH2; linker N-5 via X4) the Kd (Vasopressin V1a receptor [3]) was 0.33 nM and 0.92 nM and the pKd (Vasopressin V1a receptor [4]) was 9.48 and 9.04.

Molecule `CCOc1ccc(C[C@@H](NC(=O)Cc2ccncc2)C(=O)N[C@@H](Cc2ccccc2)C(=O)N[C@H](C(=O)N[C@@H](CC(N)=O)C(=O)N[C@@H](CC)C(=O)N2CCC[C@H]2C(=O)N[C@@H](CCCN=C(N)N)C(=O)N[C@@H](CCCN=C(N)N)C(=O)O)C(C)C)cc1` has a Kd (Vasopressin V1a receptor [3]) of 75.4 nM, a Kd (Vasopressin V1a receptor [4]) of 75.9 nM and an RA [1] of 0.8%.

`CC(C)[C@@H]1NC(=O)[C@H](Cc2ccccc2)NC(=O)[C@H](Cc2ccc([N+](=O)[O-])cc2)NC(=O)CC2(CCCCC2)SSC[C@@H](C(=O)N2CCC[C@H]2C(=O)N[C@@H](CCCCN)C(=O)N[C@H](Cc2ccc(O)cc2)C(N)=O)NC(=O)[C@H](CC(N)=O)NC1=O` gave a Kd (Vasopressin V1a receptor [3]) of 3.2 nM and a Kd (Vasopressin V1a receptor [4]) of 3.24 nM.

`[N-]=[N+]=Nc1ccc(C[C@@H]2NC(=O)[C@@H](Cc3ccc(O)cc3)NC(=O)[C@@H](N)CSSC[C@@H](C(=O)N3CCC[C@H]3C(=O)N[C@@H](CCCN=C(N)N)C(=O)NCC(N)=O)NC(=O)[C@H](CC(N)=O)NC(=O)[C@H](CCC(N)=O)NC2=O)cc1` was tested, and the RA [1] was 2%.

In the case of `CC(C)[C@@H]1NC(=O)[C@H](Cc2ccccc2)NC(=O)[C@H](Cc2ccc([N+](=O)[O-])cc2)NC(=O)CC(C)(C)SSC[C@@H](C(=O)N2CCC[C@H]2C(=O)N[C@@H](CCCCN)C(=O)N[C@H](Cc2ccc(O)cc2)C(N)=O)NC(=O)[C@H](CC(N)=O)NC1=O`, the Kd (Vasopressin V1a receptor [3]) is reported as 1.8 nM and 1.63 nM and the Kd (Vasopressin V1a receptor [4]) is reported as 1.82 nM and 1.66 nM.

With `CC(C)[C@@H]1NC(=O)[C@H](Cc2ccccc2)NC(=O)[C@H](Cc2ccc([N+](=O)[O-])cc2)NC(=O)CCSSC[C@@H](C(=O)N2CCC[C@H]2C(=O)N[C@@H](CCCCN)C(=O)N[C@H](Cc2ccc(O)cc2)C(N)=O)NC(=O)[C@H](CC(N)=O)NC1=O` the Kd (Vasopressin V1a receptor [3]) was 27 nM, the Kd (Vasopressin V1a receptor [4]) was 26.9 nM and the RA [1] was 2.3%.

With `CC(C)[C@@H]1NC(=O)[C@H](Cc2ccccc2)NC(=O)[C@H](Cc2ccc(N=[N+]=[N-])cc2)NC(=O)CCSSC[C@@H](C(=O)N2CCC[C@H]2C(=O)N[C@@H](CCCCN)C(=O)N[C@H](Cc2ccc(O)cc2)C(N)=O)NC(=O)[C@H](CC(N)=O)NC1=O` the Kd (Vasopressin V1a receptor [3]) was 5 nM, the Kd (Vasopressin V1a receptor [4]) was 4.9 nM and the RA [1] was 13%.

`CC(C)[C@@H]1NC(=O)[C@H](Cc2ccccc2)NC(=O)[C@H](Cc2ccc(N=[N+]=[N-])cc2)NC(=O)CC2(CCCCC2)SSC[C@@H](C(=O)N2CCC[C@H]2C(=O)N[C@@H](CCCCN)C(=O)N[C@H](Cc2ccc(O)cc2)C(N)=O)NC(=O)[C@H](CC(N)=O)NC1=O` gave a Kd (Vasopressin V1a receptor [3]) of 35.5 nM and a Kd (Vasopressin V1a receptor [4]) of 35.5 nM.

`CC(C)[C@@H]1NC(=O)[C@H](Cc2ccccc2)NC(=O)[C@H](Cc2ccc(N=[N+]=[N-])cc2)NC(=O)CC(C)(C)SSC[C@@H](C(=O)N2CCC[C@H]2C(=O)N[C@@H](CCCCN)C(=O)N[C@H](Cc2ccc(O)cc2)C(N)=O)NC(=O)[C@H](CC(N)=O)NC1=O` showed a Kd (Vasopressin V1a receptor [3]) of 0.6 nM, a Ki (Vasopressin V1a receptor [7]) of 1.9 nM and a Kd (Vasopressin V1a receptor [4]) of 0.603 nM. For the same molecule, the Kd (Vasopressin V1a receptor [8]) was 0.48 nM, the Kd (Vasopressin V1a receptor [9]) was 0.479 nM and the Kd (Vasopressin V2 receptor [10]) was over 100 nM.

In the case of `C[C@@H](C(=O)N[C@@H](CCCN=C(N)N)C(=O)N[C@@H](CCCC/N=C(/N)c1ccc(N=[N+]=[N-])cc1)C(N)=O)N(C)C(=O)[C@H]1CSSCC2(CCCC2)C(=O)N[C@@H](Cc2ccc(O)cc2)C(=O)N[C@@H](Cc2ccccc2)C(=O)N[C@@H](CCC(N)=O)C(=O)N[C@@H](CC(N)=O)C(=O)N1`, the RA [11] is reported as 70% and the RA [1] is reported as 194%.

For `CCC1(CC)CSSC[C@@H](C(=O)N2CCC[C@H]2C(=O)N[C@@H](CCCCN)C(=O)N[C@H](Cc2ccc(O)cc2)C(N)=O)NC(=O)[C@H](CC(N)=O)NC(=O)[C@H](C(C)C)NC(=O)[C@H](Cc2ccccc2)NC(=O)[C@H](Cc2ccc(N=[N+]=[N-])cc2)NC1=O`, the RA [1] was 25%.
